Source: ChEMBL document CHEMBL2150971, “Selective depletion of mutant p53 by cancer chemopreventive isothiocyanates and their structure-activity relationships” (J Med Chem, 2011)
Active and inactive are the calls of the source.

Legend:
[1] = test system: Cellular tumor antigen p53 (Homo sapiens), P04637 [R280K]; experiment: Induction of p53 R280K mutant depletion in human MDA-MB-231 cells at 10 uM by immunoblot analysis; format: cell-based
Summary of the method: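 MDA-MB-231 cells treated with 10 µM for 24 h; whole-cell lysates immunoblotted for p53 (DO-1) with β-actin loading control, ECL.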

[2] = test system: Cellular tumor antigen p53 (Homo sapiens), P04637 [G245C]; experiment: Induction of covalent cysteine modification at p53 G245C mutant in human NCI-H596 cells at 100 uM incubated for 1 hr by monochlorobimane fluorometric assay; format: cell-based
[3] = test system: Cellular tumor antigen p53 (Homo sapiens), P04637 [G245C]; experiment: Induction of p53 G245C mutant depletion in human NCI-H596 cells at 20 uM by immunoblot analysis; format: cell-based
[4] = test system: Cellular tumor antigen p53 (Homo sapiens), P04637 [G245C]; experiment: Induction of p53 G245C mutant depletion in human NCI-H596 cells at 40 uM incubated for 2 hrs by immunoblot analysis; format: cell-based
Summary of the method: (§1)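 H596 cells (G245C p53), maintained in DMEM or RPMI-1640 with 10% FBS, treated either at 15 µM for varying times up to 24 h or at varying concentrations (10–60 µM) for 2 h; whole-cell lysates, equal protein on SDS gels, PVDF, blotted with p53 DO-1 and β-actin antibodies, ECL.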

[5] = test system: MDA-MB-231; experiment: Induction of apoptosis in human MDA-MB-231 cells expressing p53 R280K mutant at 10 uM incubated for 24 hrs by FITC/Annexin-V staining method; format: functional, cell-based
Summary of the method: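 MDA-MB-231 cells at 40–50% confluency treated with DMSO or 10 µM in DMSO for 24 h; washed in cold PBS, stained with FITC-Annexin V and propidium iodide, analysed by flow cytometry; early apoptotic (Annexin V+/PI−) fraction; mean ± SD of three experiments, unequal-variance two-sample t-test.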

[6] = test system: Cellular tumor antigen p53 (Homo sapiens), P04637 [G245C]; experiment: Induction of conformational changes in p53 G245C mutant in human NCI-H596 cells at 60 uM incubated for 1 hr at 32 degC by tryptophan fluorescence emission spectroscopy; format: cell-based
Summary of the method: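 6 µM purified G245C p53 DNA-binding domain incubated 1 h at 32 °C alone, with DMSO or 60 µM agent; intrinsic fluorescence emission 285–400 nm, excitation 280 nm, slit 5 nm, 3 scans averaged.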

[7] = test system: MDA-MB-468; experiment: Induction of apoptosis in human MDA-MB-468 cells expressing p53 R273H mutant assessed as caspase-3 activation incubated for 24 hrs; format: functional, cell-based
Summary of the method: (§2)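 Cells treated with DMSO or drug for 24 h, lysed in ice-cold kit buffer; 100–200 µg protein incubated with Ac-DEVD-p-nitroaniline at 37 °C for 2–4 h; p-nitroanilide read at 405 nm; mean ± SD of three independent experiments.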

[8] = test system: NCI-H596; experiment: Effect on HSP90 protein expression in human NCI-H596 cells by immunoblot analysis; format: functional, cell-based
Summary of the method: (§3)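 H596 lung cancer cells treated with 15 µM; whole-cell lysates in HEPES pH 7.4/Triton X-100 lysis buffer with protease and phosphatase inhibitors; equal protein resolved on 4–12% Bis-Tris gels, transferred to PVDF, immunoblotted; ECL detection.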

[9] = test system: MCF7; experiment: Induction of apoptosis in human MCF7 cells expressing wild type p53 assessed as caspase-3 activation incubated for 24 hrs; format: functional, cell-based; summary of the method: as §2
[10] = test system: NCI-H596; experiment: Effect on JNK protein expression in human NCI-H596 cells by immunoblot analysis; format: functional, cell-based; summary of the method: as §3
[11] = test system: DU-145; experiment: Induction of p53 […] mutant depletion in human DU145 cells at 10 uM by immunoblot analysis; format: cell-based; settings: TDE = time-dependent effect
Summary of the method: (§4)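 DU145 and SW480 cells exposed to 10 µM for a time course; lysates immunoblotted with p53 DO-1 and β-actin antibodies, ECL detection.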

[12] = test system: MDA-MB-231; experiment: Induction of apoptosis in human MDA-MB-231 cells expressing p53 R280K mutant assessed as caspase-3 activation incubated for 24 hrs; format: functional, cell-based; summary of the method: as §2
[13] = target: Cellular tumor antigen p53 (Homo sapiens) (UniProt P04637); experiment: Induction of p53 depletion in human MCF10A cells at 15 uM incubated for 2 to 24 hrs by immunoblot analysis; format: cell-based; settings: MCF-10A
Summary of the method: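 MCF-10A normal mammary epithelial cells treated with 15 µM for 2, 4, 8 and 24 h; lysates immunoblotted for p53 (DO-1) and β-actin, ECL.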

[14] = test system: A549; experiment: Induction of apoptosis in human A549 cells expressing wild type p53 assessed as caspase-3 activation incubated for 24 hrs; format: functional, cell-based; summary of the method: as §2
[15] = test system: Cellular tumor antigen p53 (Homo sapiens), P04637 [R273H]; experiment: Induction of p53 R273H mutant depletion in human SW480 cells at 10 uM by immunoblot analysis; format: cell-based; settings: TDE = time-dependent effect; summary of the method: as §4
[16] = test system: NCI-H596; experiment: Effect on Bax protein expression in human NCI-H596 cells by immunoblot analysis; format: functional, cell-based; summary of the method: as §3
[17] = test system: H1299; experiment: Induction of temperature sensitive p53 143A mutant depletion in human H1299 cells at 15 uM incubated for 24 hrs at 32.5 degC by immunoblot analysis; format: cell-based
[18] = test system: NCI-H596; experiment: Induction of apoptosis in human NCI-H596 cells expressing p53 G245C mutant assessed as caspase-3 activation incubated for 24 hrs; format: functional, cell-based; summary of the method: as §2
[19] = target: Cellular tumor antigen p53 (Homo sapiens) (UniProt P04637); experiment: Induction of p53 activation in human MCF7 cells at 20 uM incubated for 24 hrs by immunoblot analysis; format: cell-based
Summary of the method: (§5)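 Wild-type p53 lines HCT116, A549 and MCF-7 treated with 20 µM for 2, 4, 8 and 24 h; lysates immunoblotted for p53 (DO-1) and β-actin, ECL.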

[20] = test system: H1299; experiment: Induction of non-temperature sensitive p53 175H mutant depletion in human H1299 cells at 15 uM incubated for 24 hrs at 32.5 degC by immunoblot analysis; format: cell-based
[21] = test system: Cellular tumor antigen p53 (Homo sapiens), P04637 [R280K]; experiment: Induction of p53 R280K mutant depletion in human MDA-MB-231 cells at 15 uM by immunoblot analysis; format: cell-based; settings: TDE = time-dependent effect
Summary of the method: (§6)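 Mutant-p53 lines SCC-4, MDA-MB-468 and MDA-MB-231 exposed to 15 µM for a time course; lysates immunoblotted with p53 DO-1 and β-actin antibodies, ECL detection.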

[22] = test system: H1299; experiment: Induction of non-temperature sensitive p53 175H mutant depletion in human H1299 cells at 15 uM incubated for 24 hrs at 37 degC by immunoblot analysis; format: cell-based
[23] = test system: Cellular tumor antigen p53 (Homo sapiens), P04637 [R273H]; experiment: Induction of p53 R273H mutant depletion in human MDA-MB-468 cells at 15 uM by immunoblot analysis; format: cell-based; settings: TDE = time-dependent effect; summary of the method: as §6
[24] = target: Cellular tumor antigen p53 (Homo sapiens) (UniProt P04637); experiment: Induction of p53 depletion in human MCF7 cells at 20 uM incubated for 2 to 24 hrs by immunoblot analysis; format: cell-based; summary of the method: as §5
[25] = test system: SW480; experiment: Induction of apoptosis in human SW480 cells expressing p53 R273H mutant assessed as caspase-3 activation incubated for 24 hrs; format: functional, cell-based; summary of the method: as §2
[26] = test system: Cellular tumor antigen p53 (Homo sapiens), P04637 [G245C]; experiment: Induction of p53 G245C mutant depletion in human NCI-H596 cells at 15 uM by immunoblot analysis; format: cell-based; settings: TDE = time-dependent effect; summary of the method: as §1
[27] = test system: Cellular tumor antigen p53 (Homo sapiens), P04637 [P151S]; experiment: Induction of p53 P151S mutant depletion in human SCC4 cells at 15 uM by immunoblot analysis; format: cell-based; settings: SCC-4, TDE = time-dependent effect; summary of the method: as §6
[28] = test system: HCT-116; experiment: Induction of apoptosis in human HCT116 cells expressing wild type p53 assessed as caspase-3 activation incubated for 24 hrs; format: functional, cell-based; summary of the method: as §2
[29] = test system: NCI-H596; experiment: Effect on DR5 protein expression in human NCI-H596 cells by immunoblot analysis; format: functional, cell-based; summary of the method: as §3
[30] = test system: NCI-H596; experiment: Effect on p53 mRNA expression in human NCI-H596 cells at 15 uM incubated for 2 to 6 hrs by RT-PCR; format: functional, cell-based
Summary of the method: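 H596 cells exposed to 15 µM for 2, 4 and 6 h, vehicle DMSO; total RNA extracted, one-step RT-PCR for p53 and β-actin mRNA.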

[31] = target: Cellular tumor antigen p53 (Homo sapiens) (UniProt P04637); experiment: Induction of p53 depletion in human A549 cells at 20 uM incubated for 2 to 24 hrs by immunoblot analysis; format: cell-based; summary of the method: as §5
[32] = test system: H1299; experiment: Induction of temperature sensitive p53 143A mutant depletion in human H1299 cells at 15 uM incubated for 24 hrs at 37 degC by immunoblot analysis; format: cell-based
[33] = target: Cellular tumor antigen p53 (Homo sapiens) (UniProt P04637); experiment: Induction of p53 depletion in human HCT116 cells at 20 uM incubated for 2 to 24 hrs by immunoblot analysis; format: cell-based; settings: HCT-116; summary of the method: as §5
[34] = test system: Cellular tumor antigen p53 (Homo sapiens), P04637 [G245C]; experiment: Induction of p53 G245C mutant depletion in human NCI-H596 cells incubated for 2 to 6 hrs by immunoblot analysis; format: cell-based; summary of the method: as §1

Measured: Activity

S=C=Nc1ccccc1
inactive: [1] | [2] | [3]

C=CCN=C=S
inactive: [1] | [4] | [2] | [3]

COc1ccc(CN=C=S)cc1
active: [1] | [2] | [3]

S=C=NCc1ccc(Cl)cc1
active: [1] | [2] | [3]

S=C=NC(c1ccccc1)(c1ccccc1)c1ccccc1
inactive: [1] | [2] | [3] | [5]

S=C=NCc1ccc(Oc2ccccc2)cc1
active: [1] | [6] | [3]

C[S+]([O-])CCCCN=C=S (stereo unspecified)
inactive: [1] | [6] | [4] | [2] | [3] | [5]

S=C=NCC1CCCCC1
inactive: [1] | [2] | [3] | [5]

S=C=NCCc1ccccc1
inactive: [8] | [9] | [10] | [13] | [14] | [16] | [17] | [24] | [28] | [29] | [30] | [31] | [33]
active: [7] | [1] | [11] tde | [12] | [15] tde | [18] | [19] | [2] | [20] | [21] tde | [22] | [23] tde | [25] | [26] tde | [27] tde | [3] | [32] | [34] Dose-dependent effect
